Data: ChEMBL document CHEMBL4354800, “Amphiphilic nebramine-based hybrids Rescue legacy antibiotics from intrinsic resistance in multidrug-resistant Gram-negative bacilli” (Eur J Med Chem, 2019)

Columns and labels:
Pseudomonas aeruginosa [1] = assay: Antimicrobial activity against MDR/XDR Pseudomonas aeruginosa isolate 101885 harboring GyrA Thr83Ile mutant incubated for 18 hrs by broth microdilution method; assay type: functional; details: isolate 101885, 18 h
Outline: (§1)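 Broth microdilution per CLSI: overnight cultures set to 0.5 McFarland in saline, diluted 1:50 in Mueller-Hinton broth to a final 5 × 10^5 CFU/mL, added to 2-fold serial dilutions, incubated 18 h at 37 °C; MIC is the lowest concentration without visible turbidity, confirmed at 590 nm.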

Pseudomonas aeruginosa [2] = assay: Antimicrobial activity against MDR/XDR Pseudomonas aeruginosa isolate PA264-104354 harboring GyrA Thr83Ile mutant incubated for 18 hrs by broth microdilution method; assay type: functional; details: isolate PA264-104354, 18 h; outline: as §1
Pseudomonas aeruginosa [3] = assay: Synergistic antibacterial activity against MDR/XDR Pseudomonas aeruginosa isolate PA260-97103 harboring GyrA T83I mutant assessed as fractional inhibitory concentration index in presence of ciprofloxacin incubated for 18 hrs by broth microdilution method; assay type: functional
Outline: (§2)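 Checkerboard synergy assay. Antibiotic and adjuvant in twofold dilutions in Mueller-Hinton broth. Inoculum 5 × 10^5 CFU/mL from a 0.5 McFarland suspension, 18 h at 37 °C, MIC read by turbidity and confirmed at 590 nm. FIC = MIC in combination / MIC alone for each agent, FICI = sum. Interpreted as ≤0.5 synergy, 0.5–4 no interaction, >4 antagonism.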

Pseudomonas aeruginosa [4] = assay: Synergistic antibacterial activity against MDR/XDR Pseudomonas aeruginosa isolate PA262-101856 harboring GyrA T83I mutant assessed as fractional inhibitory concentration index in presence of moxifloxacin incubated for 18 hrs by broth microdilution method; assay type: functional; outline: as §2
Pseudomonas aeruginosa [5] = assay: Synergistic antibacterial activity against MDR/XDR Pseudomonas aeruginosa isolate PA262-101856 harboring GyrA T83I mutant assessed as fractional inhibitory concentration index in presence of ciprofloxacin incubated for 18 hrs by broth microdilution method; assay type: functional; outline: as §2
Pseudomonas aeruginosa [6] = assay: Synergistic antibacterial activity against MDR/XDR Pseudomonas aeruginosa isolate 100036 harboring GyrA T83I mutant assessed as fractional inhibitory concentration index in presence of moxifloxacin incubated for 18 hrs by broth microdilution method; assay type: functional; outline: as §2
Pseudomonas aeruginosa [7] = assay: Synergistic antibacterial activity against MDR/XDR Pseudomonas aeruginosa isolate 100036 harboring GyrA T83I mutant assessed as fractional inhibitory concentration index in presence of ciprofloxacin incubated for 18 hrs by broth microdilution method; assay type: functional; outline: as §2
Pseudomonas aeruginosa [8] = assay: Synergistic antibacterial activity against MDR/XDR Pseudomonas aeruginosa isolate 101885 harboring GyrA T83I mutant assessed as fractional inhibitory concentration index in presence of ciprofloxacin incubated for 18 hrs by broth microdilution method; assay type: functional; outline: as §2
Pseudomonas aeruginosa [9] = assay: Synergistic antibacterial activity against MDR/XDR Pseudomonas aeruginosa isolate PA259-96918 harboring GyrA T83I mutant assessed as fractional inhibitory concentration index in presence of moxifloxacin incubated for 18 hrs by broth microdilution method; assay type: functional; outline: as §2
Pseudomonas aeruginosa [10] = assay: Synergistic antibacterial activity against MDR/XDR Pseudomonas aeruginosa isolate PA259-96918 harboring GyrA T83I mutant assessed as fractional inhibitory concentration index in presence of ciprofloxacin incubated for 18 hrs by broth microdilution method; assay type: functional; outline: as §2
Pseudomonas aeruginosa [11] = assay: Synergistic antibacterial activity against MDR/XDR Pseudomonas aeruginosa isolate 91433 devoid of GyrA T83I mutant assessed as fractional inhibitory concentration index in presence of moxifloxacin incubated for 18 hrs by broth microdilution method; assay type: functional; outline: as §2
Pseudomonas aeruginosa [12] = assay: Synergistic antibacterial activity against MDR/XDR Pseudomonas aeruginosa isolate 101243 devoid of GyrA T83I mutant assessed as fractional inhibitory concentration index in presence of moxifloxacin incubated for 18 hrs by broth microdilution method; assay type: functional; outline: as §2
Pseudomonas aeruginosa [13] = assay: Synergistic antibacterial activity against MDR/XDR Pseudomonas aeruginosa isolate 101243 devoid of GyrA T83I mutant assessed as fractional inhibitory concentration index in presence of ciprofloxacin incubated for 18 hrs by broth microdilution method; assay type: functional; outline: as §2
Pseudomonas aeruginosa [14] = assay: Synergistic antibacterial activity against MDR/XDR Pseudomonas aeruginosa isolate PA262-101856 harboring GyrA T83I mutant assessed as fractional inhibitory concentration index in presence of minocycline incubated for 18 hrs by broth microdilution method; assay type: functional; outline: as §2
Pseudomonas aeruginosa [15] = assay: Synergistic antibacterial activity against MDR/XDR Pseudomonas aeruginosa isolate PA260-97103 harboring GyrA T83I mutant assessed as fractional inhibitory concentration index in presence of minocycline incubated for 18 hrs by broth microdilution method; assay type: functional; outline: as §2
Pseudomonas aeruginosa [16] = assay: Synergistic antibacterial activity against MDR/XDR Pseudomonas aeruginosa isolate 101885 harboring T83I mutant assessed as fractional inhibitory concentration index in presence of minocycline incubated for 18 hrs by broth microdilution method; assay type: functional; outline: as §2
Pseudomonas aeruginosa [17] = assay: Synergistic antibacterial activity against MDR/XDR Pseudomonas aeruginosa isolate PA264-104354 harboring GyrA T83I mutant assessed as fractional inhibitory concentration index in presence of minocycline incubated for 18 hrs by broth microdilution method; assay type: functional; outline: as §2
Pseudomonas aeruginosa [18] = assay: Synergistic antibacterial activity against MDR/XDR Pseudomonas aeruginosa isolate 101243 devoid of GyrA T83I mutant assessed as fractional inhibitory concentration index in presence of minocycline incubated for 18 hrs by broth microdilution method; assay type: functional; outline: as §2
Pseudomonas aeruginosa [19] = assay: Synergistic antibacterial activity against MDR/XDR Pseudomonas aeruginosa isolate 101885 harboring T83I mutant assessed as fractional inhibitory concentration index in presence of rifampicin incubated for 18 hrs by broth microdilution method; assay type: functional; outline: as §2
Pseudomonas aeruginosa [20] = assay: Synergistic antibacterial activity against MDR/XDR Pseudomonas aeruginosa isolate 91433 devoid of GyrA T83I mutant assessed as fractional inhibitory concentration index in presence of rifampicin incubated for 18 hrs by broth microdilution method; assay type: functional; outline: as §2
Klebsiella pneumoniae = assay: Synergistic antibacterial activity against Klebsiella pneumoniae 116381 assessed as fractional inhibitory concentration index in presence of minocycline incubated for 18 hrs by broth dilution method; assay type: functional
Outline: (§3)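 Checkerboard titration of the adjuvant against the antibiotic, run under the CLSI microdilution conditions (MHB, 5 × 10^5 CFU/mL, 18 h, 37 °C). Each agent's FIC is its MIC in combination divided by its MIC alone; FICI is the sum of the two FICs. FICI ≤0.5 was read as synergy, >0.5–4.0 as no interaction, and >4.0 as antagonism.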

Enterobacter cloacae [21] = assay: Synergistic antibacterial activity against Enterobacter cloacae 117029 assessed as fractional inhibitory concentration index in presence of minocycline incubated for 18 hrs by broth dilution method; assay type: functional; outline: as §3
Enterobacter cloacae [22] = assay: Synergistic antibacterial activity against Enterobacter cloacae 117029 assessed as fractional inhibitory concentration index in presence of rifampicin incubated for 18 hrs by broth dilution method; assay type: functional; outline: as §3
HepG2 = assay: Cytotoxicity against human HepG2 cells at 50 uM incubated for 48 hrs by PrestoBlue dye based fluorescence assay; assay type: cell-based; details: hepg2, 48 h
HEK293 = assay: Cytotoxicity against HEK293 cells at 50 uM incubated for 48 hrs in presence of 50 uM rifampicin by PrestoBlue dye based fluorescence assay; assay type: cell-based; details: human, hek293, 48 h

Row | SMILES | MIC (Pseudomonas aeruginosa [1]) | MIC (Pseudomonas aeruginosa [2]) | fractional inhibitory concentration index (FICI) (Pseudomonas aeruginosa [3]) | fractional inhibitory concentration index (FICI) (Pseudomonas aeruginosa [4]) | fractional inhibitory concentration index (FICI) (Pseudomonas aeruginosa [5]) | fractional inhibitory concentration index (FICI) (Pseudomonas aeruginosa [6]) | fractional inhibitory concentration index (FICI) (Pseudomonas aeruginosa [7]) | fractional inhibitory concentration index (FICI) (Pseudomonas aeruginosa [8]) | fractional inhibitory concentration index (FICI) (Pseudomonas aeruginosa [9]) | fractional inhibitory concentration index (FICI) (Pseudomonas aeruginosa [10]) | fractional inhibitory concentration index (FICI) (Pseudomonas aeruginosa [11]) | fractional inhibitory concentration index (FICI) (Pseudomonas aeruginosa [12]) | fractional inhibitory concentration index (FICI) (Pseudomonas aeruginosa [13]) | fractional inhibitory concentration index (FICI) (Pseudomonas aeruginosa [14]) | fractional inhibitory concentration index (FICI) (Pseudomonas aeruginosa [15]) | fractional inhibitory concentration index (FICI) (Pseudomonas aeruginosa [16]) | fractional inhibitory concentration index (FICI) (Pseudomonas aeruginosa [17]) | fractional inhibitory concentration index (FICI) (Pseudomonas aeruginosa [18]) | fractional inhibitory concentration index (FICI) (Pseudomonas aeruginosa [19]) | fractional inhibitory concentration index (FICI) (Pseudomonas aeruginosa [20]) | also measured
1 | COc1c(N2C[C@@H]3CCCN(CCCCCCCCCCCCO[C@@H]4[C@@H](O)[C@H](N)C[C@H](N)[C@H]4O[C@H]4O[C@H](CN)[C@@H](O)C[C@H]4N)[C@@H]3C2)c(F)cc2c(=O)c(C(=O)O)cn(C3CC3)c12.Cl.Cl.Cl.Cl.Cl | 128 mg/L | 256 mg/L | 0.25 | 0.13 - 0.16 | 0.25 - 0.28 | 0.08 | 0.56 | >1 | 0.06 - 0.07 | 0.25 - 0.27 | 0.31 | 0.16 | 0.25 | 0.03 - 0.05 | 0.09 | 0.07 | 0.05 | 0.13 | 0.05 | 0.16 | fractional inhibitory concentration index (FICI) (Klebsiella pneumoniae): 0.063 - 78; fractional inhibitory concentration index (FICI) (Enterobacter cloacae [21]): 0.19; fractional inhibitory concentration index (FICI) (Enterobacter cloacae [22]): 0.06; Activity (HepG2): Non-Toxic; Activity (HEK293): Non-Toxic
2 | Cl.Cl.Cl.Cl.Cl.Cl.NC[C@H]1O[C@H](O[C@H]2[C@H](OCCCCCCCCCCN3CCN(Cc4cccc5ccccc45)CC3)[C@@H](O)[C@H](N)C[C@@H]2N)[C@H](N)C[C@@H]1O | 512 mg/L |  | 0.38 | 0.09 | 0.13 | 0.063 - 0.07 | 0.125 - 0.133 | 0.13 | 0.016 - 0.023 | 0.063 - 0.078 | 0.25 | 0.13 | 0.16 | 0.04 | 0.09 | 0.04 |  | 0.09 | 0.02 | 0.5 | 
3 | Cl.Cl.Cl.Cl.Cl.NC[C@H]1O[C@H](O[C@H]2[C@H](OCCCCCCCCCCCCN3CCN(c4cc5c(cc4F)c(=O)c(C(=O)O)cn5C4CC4)CC3)[C@@H](O)[C@H](N)C[C@@H]2N)[C@H](N)C[C@@H]1O |  | 128 mg/L |  |  |  |  |  |  |  |  |  |  |  |  |  |  | 0.039 |  |  |  | fractional inhibitory concentration index (FICI) (Klebsiella pneumoniae): 0.063 - 0.07; fractional inhibitory concentration index (FICI) (Enterobacter cloacae [21]): 0.125; fractional inhibitory concentration index (FICI) (Enterobacter cloacae [22]): 0.023; Activity (HepG2): Non-Toxic; Activity (HEK293): Non-Toxic
